The text below walks through data of ChEMBL document CHEMBL3872215, “Optimization and biological evaluation of aminopyrimidine-based IκB kinase β inhibitors with potent anti-inflammatory effects” (Eur J Med Chem, 2016).

The target of series [1] is T1, Inhibitor of nuclear factor kappa-B kinase subunit beta (Homo sapiens, UniProt O14920).
T1 sequence (O14920 whole entry): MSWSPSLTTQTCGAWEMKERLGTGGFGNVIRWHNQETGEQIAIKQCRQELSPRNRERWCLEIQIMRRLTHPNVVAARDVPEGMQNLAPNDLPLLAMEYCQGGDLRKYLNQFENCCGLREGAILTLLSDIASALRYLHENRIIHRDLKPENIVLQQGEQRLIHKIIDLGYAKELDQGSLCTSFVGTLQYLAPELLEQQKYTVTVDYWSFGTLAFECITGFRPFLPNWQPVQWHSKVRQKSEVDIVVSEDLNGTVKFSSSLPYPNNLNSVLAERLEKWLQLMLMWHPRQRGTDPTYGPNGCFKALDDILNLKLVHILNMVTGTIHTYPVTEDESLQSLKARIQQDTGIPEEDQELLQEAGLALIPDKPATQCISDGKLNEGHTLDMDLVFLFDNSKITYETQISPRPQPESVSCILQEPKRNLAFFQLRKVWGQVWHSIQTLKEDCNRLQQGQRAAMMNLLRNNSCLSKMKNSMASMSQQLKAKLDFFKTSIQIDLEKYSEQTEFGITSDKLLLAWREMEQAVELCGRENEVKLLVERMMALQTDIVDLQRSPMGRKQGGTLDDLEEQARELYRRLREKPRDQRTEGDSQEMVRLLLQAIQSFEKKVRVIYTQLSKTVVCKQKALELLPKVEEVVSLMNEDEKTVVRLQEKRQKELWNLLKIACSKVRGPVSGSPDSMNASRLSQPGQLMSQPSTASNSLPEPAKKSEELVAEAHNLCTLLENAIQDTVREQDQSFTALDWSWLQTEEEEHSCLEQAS
Briefly: Inhibition of IKKbeta (unknown origin).

The nature of series [2]: Lipophilicity, logD of the compound at pH 7.4. The class given is physicochemical. As to conditions: buffer.
The subject of series [3] is RAW264.7. Description: Antiinflammatory activity against mouse RAW264.7 cells assessed as inhibition of LPS induced nitrite accumulation at 1 to 5 uM preincubated for 6 hrs followed by LPS challenge measured after 18 hrs by Griess reagent based assay. The class given is functional, cell-based. The procedure, abridged: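 Cells seeded at 1 × 10^5 cells/ml and grown 24 h, then pretreated 6 h with compound at 1, 2 or 5 µM. LPS 100 ng/ml added for a further 18 h. NO production read as nitrite in the culture medium and compared with the negative control.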
In general terms: Nitrite, measured by Griess reagent, commonly stands in for NO production.

Series [4] deals with RAW264.7. Description: Antiinflammatory activity against mouse RAW264.7 cells assessed as inhibition of LPS induced nitric oxide synthase synthesis preincubated for 6 hrs followed by LPS challenge by western blot method. The class given is functional, cell-based.
For series [5], the system named is RAW264.7. Description: Antiinflammatory activity against mouse RAW264.7 cells assessed as inhibition of LPS induced IL-1alpha production at 5 uM preincubated for 6 hrs followed by LPS challenge measured after 18 hrs. It is filed as functional, cell-based. The procedure, abridged:
(§1)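 Cells cultured in DMEM with 10% FBS and 1% penicillin/streptomycin, pretreated 6 h with compound at 5 µM, then LPS 100 ng/ml for 18 h. Lysates mixed with antibody cocktail and incubated overnight on a blocked mouse cytokine array membrane, then streptavidin-HRP with chemiluminescent detection. Relative protein expression taken from densitometry of scanned images.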

Series [6] deals with RAW264.7. Description: Antiinflammatory activity against mouse RAW264.7 cells assessed as inhibition of LPS induced SiCAM-1 production at 5 uM preincubated for 6 hrs followed by LPS challenge measured after 18 hrs. The class given is functional, cell-based. The procedure, abridged:
as §1

For series [7], the system named is RAW264.7. Briefly: Antiinflammatory activity against mouse RAW264.7 cells assessed as inhibition of LPS induced TIMP-1 production at 5 uM preincubated for 6 hrs followed by LPS challenge measured after 18 hrs. The class given is functional, cell-based. The procedure, abridged:
as §1

Series [8] has as its system RAW264.7. Briefly: Antiinflammatory activity against mouse RAW264.7 cells assessed as inhibition of LPS induced I-TAC production at 5 uM preincubated for 6 hrs followed by LPS challenge measured after 18 hrs. The class given is functional, cell-based. The procedure, abridged: as §1
The test system of series [9] is RAW264.7. Briefly: Antiinflammatory activity against mouse RAW264.7 cells assessed as inhibition of LPS induced IL-6 production preincubated for 6 hrs followed by LPS challenge measured after 18 hrs by ELISA method. The class given is functional, cell-based. The procedure, abridged:
(§2)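 Cells plated at 4 × 10^5 per well and left to attach overnight, then pretreated 6 h with compound (1, 2 and 5 µM) before LPS 100 ng/ml for 18 h. IL-6 and TNF-α measured in cell-free supernatants with a mouse ELISA kit, following the kit instructions.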
(An ELISA detects its analyte on a solid surface through an enzyme-linked reagent.)

For series [10], the system named is RAW264.7. Briefly: Antiinflammatory activity against mouse RAW264.7 cells assessed as inhibition of LPS induced TNF-alpha production preincubated for 6 hrs followed by LPS challenge measured after 18 hrs by ELISA method. It is filed as functional, cell-based. The procedure, abridged:
as §2

In series [11] the target is T2, Inhibitor of nuclear factor kappa-B kinase subunit beta (Mus musculus) (UniProt O88351).
T2 sequence (whole entry): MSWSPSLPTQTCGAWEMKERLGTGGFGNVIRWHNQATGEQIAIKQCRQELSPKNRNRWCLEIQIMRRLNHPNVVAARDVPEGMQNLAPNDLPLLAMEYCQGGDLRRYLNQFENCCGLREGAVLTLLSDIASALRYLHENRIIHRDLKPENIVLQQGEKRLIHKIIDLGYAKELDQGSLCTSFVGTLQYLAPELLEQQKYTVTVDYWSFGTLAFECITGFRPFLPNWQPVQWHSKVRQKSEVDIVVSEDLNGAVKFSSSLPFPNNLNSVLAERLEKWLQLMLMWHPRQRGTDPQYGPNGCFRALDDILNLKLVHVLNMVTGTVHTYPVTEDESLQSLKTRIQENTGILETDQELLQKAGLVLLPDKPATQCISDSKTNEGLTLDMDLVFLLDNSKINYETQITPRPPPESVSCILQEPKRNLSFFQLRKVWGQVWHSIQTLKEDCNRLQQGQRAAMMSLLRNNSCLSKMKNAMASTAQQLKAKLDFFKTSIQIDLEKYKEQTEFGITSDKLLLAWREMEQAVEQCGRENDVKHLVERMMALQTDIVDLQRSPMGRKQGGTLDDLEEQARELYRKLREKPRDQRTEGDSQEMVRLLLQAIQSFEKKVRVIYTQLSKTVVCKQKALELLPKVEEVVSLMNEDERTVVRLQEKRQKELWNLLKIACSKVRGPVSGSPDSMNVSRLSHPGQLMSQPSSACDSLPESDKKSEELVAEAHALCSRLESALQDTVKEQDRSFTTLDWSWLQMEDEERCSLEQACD
Description: Inhibition of LPS-induced IKKbeta-mediated NF-kappa-B p65 phosphorylation in mouse RAW264.7 cells preincubated for 6 hrs followed by LPS challenge measured after 30 mins by ELISA method. It is filed as cell-based. The procedure, abridged:
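Cells exposed 6 h to compound at 1, 2 and 5 µM, then LPS 100 ng/ml for 30 min. Cytoplasmic phospho-NF-κB p65 measured with an ELISA kit, following the kit instructions.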

For series [12], the target named is T2, Inhibitor of nuclear factor kappa-B kinase subunit beta (Mus musculus). Description: Inhibition of LPS induced IKKbeta-mediated NF-kappa-B p65 nuclear translocation in mouse RAW264.7 cells at 5 uM preincubated for 6 hrs followed by LPS challenge measured after 30 mins by DAPI staining based confocal laser scanning microscopic method. It is filed as cell-based. The procedure, abridged: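 Pretreatment 6 h with 5 µM compound, then LPS 100 ng/ml for 30 min. Cells fixed in acetone:methanol 1:1 for 10 min, blocked 1 h at room temperature, and incubated overnight at 4 °C with p-NF-κB antibody (1:50). RITC secondary (1:100) applied 1 h, nuclei stained with DAPI, and slides imaged by confocal laser scanning microscopy.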

Series [13] has the same target. Description: Inhibition of LPS-induced IKKbeta phosphorylation in mouse RAW264.7 cells preincubated for 6 hrs followed by LPS challenge measured after 30 mins by Western blot method. (In western blotting, separated proteins are transferred to a membrane and probed.)
For series [14] the target is unchanged. Description: Inhibition of LPS-induced IKKbeta-mediated IkappaB-alpha phosphorylation in mouse RAW264.7 cells preincubated for 6 hrs followed by LPS challenge measured after 30 mins by Western blot method.

SMILES strings stand for the structures. Activity calls are given as the source filed them. The rule behind the calls is not given here.

As to `CN(C)c1ccc(Nc2nccc(-c3ccc(Oc4ccccc4N)cc3)n2)cc1`, in series [1], half-maximal inhibition (IC50) required 28700 nM.

As for `CS(=O)(=O)c1ccc(Nc2nccc(-c3ccc(Oc4ccccc4N)cc3)n2)cc1`, in series [1], 2700 nM corresponded to half-maximal inhibition (IC50).

Take `Nc1ccccc1Oc1ccc(-c2ccnc(Nc3cccc(S(N)(=O)=O)c3)n2)cc1`: the midpoint of inhibition in [1], the IC50, lay at 1600 nM.

Consider `Cc1ccc(Nc2nccc(-c3ccc(Oc4ccccc4N)cc3)n2)cc1`, for which the IC50 (usually the midpoint of a concentration-inhibition curve) in [1] was above 50000 nM.

Take `NS(=O)(=O)c1ccc(Nc2nccc(-c3ccc(Oc4ccccc4[N+](=O)[O-])cc3)n2)cc1`: the IC50 in series [1] came out at 34 nM.

Turning to `NCCOc1ccc(-c2ccnc(Nc3ccc(S(N)(=O)=O)cc3)n2)cc1`, the logD (usually lipophilicity at a set pH, counting ionised and neutral species) in series [2] turned out to be 1.39. Further, in series [1], the IC50 was found to be 65 nM. In addition, the inhibition result in series [3] is “Active”.

As for `NS(=O)(=O)c1ccc(Nc2nccc(-c3ccc(Oc4ccccc4)cc3)n2)cc1`, half-maximal inhibition in series [1] (IC50) required 1520 nM.

In the case of `Nc1ccc(-c2ccnc(Nc3ccc(S(=O)(=O)NCCO)cc3)n2)cc1`, the logD in [2] came out at 0.58. The IC50 in series [1] is 53 nM. Besides, the inhibition result in series [3] was “Active”.

`Nc1ccccc1Oc1ccc(-c2ccnc(Nc3ccc4ncsc4c3)n2)cc1` registered an IC50 in series [1] of 4600 nM.

In [1], `Nc1ccccc1Oc1ccc(-c2ccnc(Nc3ccc(S(=O)(=O)Nc4nccs4)cc3)n2)cc1` registered an IC50 of 1100 nM.

As to `CCOC(=O)Nc1ccc(Nc2nccc(-c3ccc(Oc4ccccc4[N+](=O)[O-])cc3)n2)cc1`, in series [1], the IC50 was above 20000 nM.

In the case of `CC(=O)c1ccc(Nc2nccc(-c3ccc(Oc4ccccc4N)cc3)n2)cc1`, the half-maximal inhibitory concentration (IC50) in series [1] stood at 8100 nM.

With `N#Cc1ccc(Nc2nccc(-c3ccc(Oc4ccccc4N)cc3)n2)cc1`, it took 6200 nM to reach half-maximal inhibition in [1] (IC50).

For `CC(=O)Nc1ccc(Nc2nccc(-c3ccc(Oc4ccccc4N)cc3)n2)cc1`, 4200 nM corresponded to half-maximal inhibition in series [1] (IC50).

The compound `N#Cc1ccc(-c2ccnc(Nc3ccc(S(=O)(=O)NCCO)cc3)n2)cc1` came in with a concentration for half-maximal inhibition (IC50) in series [1] of 111 nM.

With `CC(C)(C)OC(=O)NCCOc1ccc(-c2ccnc(Nc3ccc(S(N)(=O)=O)cc3)n2)cc1`, it took 138 nM to reach half-maximal inhibition in series [1] (IC50).

As for `NS(=O)(=O)c1ccc(Nc2nccc(-c3ccc(Cl)cc3)n2)cc1`, half-maximal inhibition in [1] (IC50) required 19 nM.

For `Nc1ccc(-c2ccnc(Nc3ccc(S(N)(=O)=O)cc3)n2)cc1`, 41 nM corresponded to half-maximal inhibition in series [1] (IC50). Also, the inhibition entry in series [3], in [5], in series [6], in series [7], in series [8] and in series [12] was “Active” each time. In addition, the inhibition result in series [4], in [9], in series [10], in series [11], in series [13] and in series [14] was “Dose-dependent effect” throughout.

`CN(C)CCOc1ccc(-c2ccnc(Nc3ccc(S(N)(=O)=O)cc3)n2)cc1` yielded an IC50 in series [1] of 79 nM. In addition, the inhibition entry in series [3] is “Active”.

For the compound `Nc1ccccc1Oc1ccc(-c2ccnc(Nc3ccc(Cl)cc3)n2)cc1`, in series [1], the IC50 amounted to 34100 nM.

With `Nc1ccccc1Oc1ccc(-c2ccnc(Nc3ccccc3)n2)cc1`, in [1], the IC50 was determined as 11800 nM.

`COc1ccc(Nc2nccc(-c3ccc(Oc4ccccc4N)cc3)n2)cc1` registered an IC50 in series [1] of 12000 nM.

`N#Cc1cccc(-c2ccnc(Nc3ccc(S(=O)(=O)NCCO)cc3)n2)c1` had a logD in series [2] of 1.49. In [1], this compound yielded an IC50 of 190 nM. The inhibition result in series [3] was “Active”.

As to `Nc1ccccc1Oc1ccc(-c2ccnc(Nc3ccc(S(N)(=O)=O)cc3)n2)cc1`, the logD in series [2] is 3.29. Moreover, the IC50 in series [1] was determined as 97 nM.

In turn, `N#Cc1ccc(-c2ccnc(Nc3ccc(S(N)(=O)=O)cc3)n2)cc1` displayed a logD in [2] of 3.81. Further, the IC50 in series [1] came to 58 nM.

For `NC(=O)c1ccc(Nc2nccc(-c3ccc(Oc4ccccc4N)cc3)n2)cc1`, in series [1], 14200 nM corresponded to half-maximal inhibition (IC50).

Turning to `CS(=O)(=O)Nc1ccc(Nc2nccc(-c3ccc(Oc4ccccc4[N+](=O)[O-])cc3)n2)cc1`, in series [1], the IC50 came to 320 nM.

As for `CNS(=O)(=O)c1ccc(Nc2nccc(-c3ccc(Oc4ccccc4[N+](=O)[O-])cc3)n2)cc1`, in series [1], the half-inhibitory concentration (IC50) was 1100 nM.

In turn, `COC(=O)Nc1ccc(Nc2nccc(-c3ccc(Oc4ccccc4[N+](=O)[O-])cc3)n2)cc1` came in with an IC50 in series [1] above 20000 nM.
